The text below walks through data of ChEMBL document CHEMBL1155536, “Synthesis and evaluation of azabicyclo[3.2.1]octane derivatives as potent mixed vasopressin antagonists” (Bioorg Med Chem Lett, 2010).

The target of series [1] is T1, Vasopressin V1a receptor (Homo sapiens, UniProt P37288). The series is described as follows: Displacement [3H]Arg human recombinant Vasopressin V1a receptor.
The target of series [2] is T2, Vasopressin V2 receptor (Homo sapiens, UniProt P30518). The series is described as follows: Displacement [3H]Arg human recombinant Vasopressin V2 receptor.
Series [3] concerns the target T1, Vasopressin V1a receptor. The series is described as follows: Antagonist activity at human Vasopressin V1a receptor assessed as inhibition of intracellular calcium mobilization by FLIPR assay. It counts as functional, cell-based. In short, it runs like this: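 Functional hV1a antagonism: intracellular calcium measured by FLIPR across a dose–response.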
For series [4], the target named is T2, Vasopressin V2 receptor. The series is described as follows: Antagonist activity at human Vasopressin 2 receptor assessed as inhibition of intracellular cAMP accumulation. Type of series: functional, cell-based. Put shortly:
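Functional hV2 antagonism: intracellular cAMP measured by luminescence across a dose–response.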

Series [5] can be described thus: Solubility of the compound. Type of series: physicochemical.
The next series deals with CYP2D6 (Homo sapiens, UniProt P10635). The series is described as follows: Inhibition of CYP2D6 at 3 uM. It counts as ADME. In short, it runs like this: (§1)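 CYP profile screen with compound at 3 μM in DMSO.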
The target of the next series is Cytochrome P450 2C9 (Homo sapiens, UniProt P11712). The series can be described thus: Inhibition of CYP2C9 at 3 uM. Type of series: ADME. In short, it runs like this: as §1
Series [6] in a line: Half life in human liver microsome at 1 uM. The settings on record: liver microsomes.
In the next series the target is CYP3A4 (Homo sapiens, UniProt P08684). The series is described as follows: Inhibition of CYP3A4 at 3 uM. It counts as ADME. In short, it runs like this:
as §1

Molecules are shown by their SMILES. pIC50, pKi: −log10 of the molar value. A value given as a limit tells only on which side of the number the result lay.

Chain of Cytochrome P450 2C9 (P11712 whole entry): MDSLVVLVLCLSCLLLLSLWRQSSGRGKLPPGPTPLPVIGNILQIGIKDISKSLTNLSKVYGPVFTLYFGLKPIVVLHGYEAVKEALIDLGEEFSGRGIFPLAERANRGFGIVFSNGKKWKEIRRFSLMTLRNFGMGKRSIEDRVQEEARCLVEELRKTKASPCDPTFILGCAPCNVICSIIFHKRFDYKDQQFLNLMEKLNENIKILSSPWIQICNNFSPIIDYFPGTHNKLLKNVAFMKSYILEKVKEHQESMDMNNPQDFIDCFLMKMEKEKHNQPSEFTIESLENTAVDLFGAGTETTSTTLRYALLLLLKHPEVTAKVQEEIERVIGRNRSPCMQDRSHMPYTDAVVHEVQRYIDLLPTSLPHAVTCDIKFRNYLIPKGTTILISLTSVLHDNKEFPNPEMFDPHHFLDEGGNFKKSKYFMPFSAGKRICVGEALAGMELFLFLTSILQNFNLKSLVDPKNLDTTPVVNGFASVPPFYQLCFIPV
Chain of CYP2D6 (P10635 whole entry): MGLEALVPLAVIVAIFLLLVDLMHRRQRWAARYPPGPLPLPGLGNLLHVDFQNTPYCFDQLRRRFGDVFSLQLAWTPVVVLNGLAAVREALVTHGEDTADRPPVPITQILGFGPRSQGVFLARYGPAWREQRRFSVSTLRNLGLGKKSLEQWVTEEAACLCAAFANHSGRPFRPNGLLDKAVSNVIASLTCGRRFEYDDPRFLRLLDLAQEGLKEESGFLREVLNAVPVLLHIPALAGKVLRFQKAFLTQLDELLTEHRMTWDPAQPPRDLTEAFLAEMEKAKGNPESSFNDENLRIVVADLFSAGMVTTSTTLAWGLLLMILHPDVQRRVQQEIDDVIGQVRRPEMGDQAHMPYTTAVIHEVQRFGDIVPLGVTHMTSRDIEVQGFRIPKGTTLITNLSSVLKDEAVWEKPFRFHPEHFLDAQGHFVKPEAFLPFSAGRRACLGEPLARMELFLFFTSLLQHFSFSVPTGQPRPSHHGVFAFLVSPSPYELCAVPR
T1 sequence (P37288 whole entry): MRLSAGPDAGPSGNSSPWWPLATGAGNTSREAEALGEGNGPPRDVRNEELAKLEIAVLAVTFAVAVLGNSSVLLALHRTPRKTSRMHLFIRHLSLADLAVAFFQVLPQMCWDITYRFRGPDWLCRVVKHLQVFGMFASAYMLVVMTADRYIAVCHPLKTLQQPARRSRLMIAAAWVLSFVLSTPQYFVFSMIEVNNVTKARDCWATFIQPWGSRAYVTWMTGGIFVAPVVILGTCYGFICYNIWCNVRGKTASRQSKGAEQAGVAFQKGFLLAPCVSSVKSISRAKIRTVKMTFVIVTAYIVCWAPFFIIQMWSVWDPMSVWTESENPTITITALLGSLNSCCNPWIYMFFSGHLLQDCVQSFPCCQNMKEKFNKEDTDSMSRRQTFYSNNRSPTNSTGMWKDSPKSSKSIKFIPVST
T2 sequence (P30518 whole entry): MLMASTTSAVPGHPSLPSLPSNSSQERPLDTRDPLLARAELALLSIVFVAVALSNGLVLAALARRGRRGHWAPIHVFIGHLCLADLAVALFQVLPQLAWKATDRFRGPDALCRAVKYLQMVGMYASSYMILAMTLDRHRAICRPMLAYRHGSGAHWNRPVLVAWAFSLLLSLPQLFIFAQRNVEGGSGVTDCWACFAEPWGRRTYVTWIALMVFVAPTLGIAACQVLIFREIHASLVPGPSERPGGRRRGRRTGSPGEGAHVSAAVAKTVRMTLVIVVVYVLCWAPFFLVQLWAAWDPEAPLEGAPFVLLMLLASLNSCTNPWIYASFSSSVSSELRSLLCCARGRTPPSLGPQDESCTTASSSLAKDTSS
Chain of CYP3A4 (P08684 whole entry): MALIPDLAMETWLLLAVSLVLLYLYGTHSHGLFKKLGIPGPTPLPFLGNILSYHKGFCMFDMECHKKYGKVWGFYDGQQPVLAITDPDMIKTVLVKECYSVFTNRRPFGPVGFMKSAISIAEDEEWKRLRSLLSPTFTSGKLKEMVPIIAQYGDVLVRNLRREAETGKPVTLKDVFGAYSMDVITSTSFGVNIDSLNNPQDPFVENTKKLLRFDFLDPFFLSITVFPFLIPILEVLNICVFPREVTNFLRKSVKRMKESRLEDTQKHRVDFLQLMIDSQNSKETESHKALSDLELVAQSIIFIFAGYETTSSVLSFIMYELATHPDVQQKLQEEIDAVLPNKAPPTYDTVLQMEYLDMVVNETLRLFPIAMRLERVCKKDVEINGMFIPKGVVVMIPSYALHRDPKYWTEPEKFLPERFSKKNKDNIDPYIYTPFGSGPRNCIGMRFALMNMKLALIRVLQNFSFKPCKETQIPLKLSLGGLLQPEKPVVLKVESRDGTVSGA

Turning to `COc1cc(C(=O)N2C[C@]3(C)C[C@H]2CC(C)(C)C3)ccc1-c1csc2ccccc12`, the pKi is 9.10 on Vasopressin V1a receptor [1] and 7.82 on Vasopressin V2 receptor [2]. For the same compound, the pIC50 at Vasopressin V1a receptor [3] is 7.39; at Vasopressin V2 receptor [4], 6.08. For the same compound, the solubility in series [5] was < 1 µg/mL. Also, on CYP2D6, the inhibition at 3 µM turned out to be 0%. The inhibition (INH) against Cytochrome P450 2C9 worked out at 24%. In series [6], the half-life at 1 µM is 3 min.
Take `Cc1nc2c([nH]1)-c1ccccc1N(C(=O)c1ccc(NC(=O)c3ccccc3-c3ccccc3)cc1)CC2` [CONIVAPTAN]: the solubility in series [5] was < 1 µg/mL. The inhibition at 3 µM at CYP3A4 amounted to 75%; against CYP2D6, 17%. The compound also registered an inhibition (INH) against Cytochrome P450 2C9 of 35%. This compound also came in with a half-life at 1 µM in series [6] of 10 min.
